Test system: MS2 coat protein
Assay: apparent Kd, MS2 coat protein; higher = weaker binding; RNA-MaP array; FMN 200 µM where present
Procedure, shortened: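 Apparent Kd: the median of filtered binding-curve fits from single clusters. Designs were transcribed on Illumina sequencing-chip clusters by stalled E. coli RNA polymerase and titrated with SNAP-549-labelled MS2 coat protein from 0.7 or 1.5 nM, doubling to 3 µM, in 100 mM Tris-HCl pH 7.5, 80 mM KCl, 4 mM MgCl2, BSA, DTT, yeast tRNA and Tween-20. Each series ran without and then with constant ligand, and green signal was normalised to red-channel RNA signal and control-cluster median Fmax.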

[1] = designed as: OFF switch for flavin mononucleotide, no ligand
[2] = ligand present: flavin mononucleotide, designed as: OFF switch for flavin mononucleotide
[3] = designed as: ON switch for flavin mononucleotide, no ligand
[4] = ligand present: flavin mononucleotide, designed as: ON switch for flavin mononucleotide

Sequence	apparent Kd [1] [nM]	apparent Kd [2] [nM]	apparent Kd [3] [nM]	apparent Kd [4] [nM]
GGAUAGUGUCGUUAUCCGUAGCGAACAUGAGGAUCACCCAUGUAGGAUAUGUUAUUAAACUAAUAACAGAAGGGCGUGAGUCUC	429	480		
GGGCUGUCAGGAUAUGGGCCCGGGCCCGAAAGGGCCCGGGUUUAGAAGGGACAUGAGGAUCACCCAUGUGGCCC	32.5	37.2		
UAUGUGUCAGGAUAUUGUUAAUUUAGUUGUUUGUAUUAGUUCGAGAAGGGACAUGAGGAUCACCCAUGUUGUUU	31.9			
GUGGUGCUAAAGAAGCACAUGAGGAUCACCCAUGUGCCGACACAGGAUAUCGACCGCGUUGGCGUCGAGAAGGGUGAGCCUACU			63.4	34.4
AGAGAAUAGGUAGGAUAUCUUAAUAGAAAGAAUAGAGAAGGACCACAUGAGGAUCACCCAUGUGAUGUCUUGAGACUACAUGGU	16.4	19.4		
AUAAAUCAUGUAGGAUAUGCGUGGCGAAGCUAUGCAGAAGGACAUGAGGAUCACCCAUGUCUUUCCGUCUGCGUACAGACGGAA	33.4	311		
GUGCGGUAGGAGAAGGACGGAGGCUUCUUUUCAUACAUGAGGAUCACCCAUGUAGGAUAUCCUACCUCACGCGGCCUACUUCUG	5.22	5.06		
CCAUGCAUAGCGAUAUGAUCGAGAGAUCAUGUCGCUAAAUUUAGAAGGACAUGAGGAUCACCCAUGUAGGAUAUGGGAGCAUGG			11.7	8.26
GGACAUGUACAGAAGGGCAAUUUAUUUAUUGAUUAUUUAGUUCUGUUUUGCAGGAUAUGUAAAACAUGAGGAUCACCCAUGUCC			188	105
UAUAUAUAGUAAGGAUAUGUAUUUAUUUCAUAAACAGAAGGUACUGACAUGAGGAUCACCCAUGUUUUAGUGUGGGCAUGUAGA	81.8	121		
AGUUAAUAUCGAGGAUAUCCUCAUAAACAUGAGGAUCACCCAUGUUAACAUGGAGAAGGCGAUAUUAACAGCAUGUUACAUGCA			268	20.2
UUAAAUCAUGUAGGAUAUGCAUGGCGAAGCUACGCAGAAGGACAUGAGGAUCACCCAUGUUAAAGCGACCGAGUUCGGUUGCAA	124	214		
AACUCGUCAGGAUAUGCGCGCAGUUACUACGCUUCGCAAUUGCAGAAGGGACAUGAGGAUCACCCAUGUAGGUC	46.9	48		
CAUACACAUGAGGAUCACCCAUGUGAGGAUAUGCGUACGUUGUCCGUAGGCGACGUGCGCAGAAGGCGCGUGAG	60.1	67.6		
AGUGUCGGCACAGGAUAUGAGAUGCCGGCAGACAUGAGGAUCACCCAUGUAAGCGAACCGGGCAGUCAGAAGGGUGAUCGACGA			161	29.7
AGUUAAUAUCGAGGAUAUCCUCUGAAACAUGAGGAUCACCCAUGUAGAAUGGGAGAAGGCGAUAUUAACAGCAUGUUACAUGCA			111	48.6
UUUAUUUUGCAAGGAUAUGUUUAAUUUUAGUUUCCUUAUACAUGAGGAUCACCCAUGUUAUACUUACAGAAGGUGCAUAAUUUU	81.6	59		
CAGUACUGAGGAUAUACAUGAGGAUCACCCAUGUGUUCCAGCUAGGAAACGAGCAAAAGUAGAAGGCAGUACUG	21.9	282		
CGAAGUCCGUAGAAGGGUGACAUGAGGAUCACCCAUGUGCGAGCCGAGGGAGUCAGCGGCUCGCCACAGGAUAUACGGAGCACG			33.5	21.7
UGGAGAAAUCAAGGAUAUGCUACCGUUUCGGUAGCAGAAGGUGAUCACAUGAGGAUCACCCAUGUAUGCAUGCGUGAGCGUGCU			46.4	289
UGUCGGAGCAGAGGAUAUUACAUGAGGAUCACCCAUGUAUGAACCAAUAGCUGGAAACAGCAAUGUAAGAAGGCGGCUCCGACA	5.18	9.07		
UUAUGAGCGAUAGGAUAUACUGAGAUUGAAUGGGUAGAAGGAUCGAUCGUGUGGAAGACAUGAGGAUCACCCAUGUUACGGGCC			56	166
UCUCGACAUGAGGAUCACCCAUGUCAGGAUAUUGUGUUUGAGGUUUUUUACCUUUUGACAAGAAGGGAUGUGUG		30.4		
CUUUUAUAAUAGAAGGUAGACUUUAAGUGGAUCACCCAUGUGUAGGUACUAAGGAUAUGUAGUUACAUGAGGAUCACCCAUGUU			172	143
GCAUCUCUAUUAGAACCGAUACGAACAUGAGGAUCACCCAUGUAGGAUAUGCUAAAAGUUGUGUUGCAGAAGGACAUUUAAUGC	9.49	8.64		
GCCGAAAGUGUGAGGAUAUACCUAUGGAAACAUAGGUAGAAGGCACAUGAGGAUCACCCAUGUUCCUCAUCGGC	123	623		
GCCGAUUAAGUGAGGAUAUACCUAUGGAUACAUAGGUAGAAGGUACAUGAGGAUCACCCAUGUUCCUCAACGGC	10.4	12.7		
GCCAUCGCAUGAGGAUAUGGCACCGUUUCGGUGCCAGAAGGCAUGUCAAAUGACAUGAGGAUCACCCAUGUAGUUAAGGUGGCA			225	14.9

Sequence	apparent Kd [1] [nM]	apparent Kd [2] [nM]	apparent Kd [3] [nM]	apparent Kd [4] [nM]
CUUUUGUGAGGAUAUCAGUAGUAAAAAAAUAAAAUUACUACUGAGAAGGCACAUGAGGAUCACCCAUGUUCCUC	30.7	237		
AUAGUCGGGAGAUAAACUCGUGCGGUAGAAGGGUGAUACUGGACAUGAGGAUCACCCAUGUGCACACAGGAUAUGCCCGCGAGC			83.6	24.3
UUAUGCUGAGAGAAGGUUCAAACUACAUAUUGCGCACAUGAGGAUCACCCAUGUUGGUGAAUAAGAAAGGAUAUUUUACUGUAU	63.2	43.1		
UGGUACAUGGGAGGAUAUCCUCAACAUGAGGAUCACCCAUGUAAGAAUUAUAAGCCGAAAGGCAUGGAGAAGGCCCAUGUACCU			71.6	15.3
GUUUGAUUGUAGAAGGUACUUAAUACUCAUGUUACAUGAGGAUCACCCAUGUUUCUACAUUAUUGUAAGGAUAUACAUAACUCA			259	48.6
CCGUUACAUGAGGAUCACCCAUGUGAGGAUAUCGGUGUGACUGGCAGCGUGCGGGACUCGAGAAGGCACUGGGC	71.2	87.9		
GGAGCUCACAUGAACAUGAGGAUCACCCAUGUAACUAGACAUGAGGAUAUGGAUCCUAAUUGGAUCCAGAAGGCAUGGAGCUCC			161	27.9
GUGCCUUAUGAGAAGGCGAUCAUGAAACAUGAUCGAGGAUAUCAUGUAAACAUGAGGAUCACCCAUGUAUGGGUAUUAUGGUAC			547	55.5
GCUCUACAUGAGGAUCACCCAUGUCCAUCCGCACGAGGAUAUGCAUGGGCGAAAGCUGGUGCAGAAGGCGUGGGAC			190	98.8
GGUACCUUCACAGGAUAUGCUAUGCUUUGCGUAGCAGAAGGGUGAUACAUGAGGAUCACCCAUGUGGUGCCAGGGCGUGAGCCC			283	278
AAGUCACGAAUAAUAAUAAGAUCUACAUGAGGAUCACCCAUGUAGGAUAUGCAGUGGAAUACACUGCAGAAGGACAUACGUGAC	14.1	16.7		
UAACAUGUCCGAGGAUAUCUGGAAACAUUUUCAAGAGAAGGCGGACAUGAGGAUCACCCAUGUCUCUCCUCAUCAACUACAAAU	8.61	57.5		
GGAUAGGACAGAGGAUAUACAUGCUAGAGAUACUAGCAAAAUUUCCUCACAUGAGGAUCACCCAUGUAGAAGGCUGUCCUAUCG	28.5	673		
UUAAUUAAUUAAUUGCAGAAUUACAUGAGGAUCACCCAUGUAUAGGAUAUCGUCAGGAAUACUGACGAGAAGGAUACAUACUGC	17.9	26.6		
UGGGCUUUAGGAUAUGCGUGUUGUAGUCGGCGAUGUGGUUCACAUGAGGAUCACCCAUGUAGAAGGAGGGUUUA	139	120		
CUGUUAUUGAUCCAUUUUUUCAACAUGAGGAUCACCCAUGUGCAGGAUAUCGUGAUUAUUAUCAACGAGAAGGGCAGAUUCACG	74	178		
CUCAAACAUGAGGAUCACCCAUGUGUUGUCAUGGGAGGAUAUCUAAGUUCGUUGUAUUCGGGAGAAGGCCUAUGUC			258	55.1
GGUCUGAUAUGAGGAUAUGCUCAGGAAUACUGAGCAGAAGGCAUGUGAAUACAUGAGGAUCACCCAUGUGAUCAAUACAGACCA			140	26
AUCAGCUCGUCAGGAUAUACGUCACUGCGUCAGCAGUGUGGUUAGAUCACAUGAGGAUCACCCAUGUAGAAGGGACGAGCUGAU	23.4	458		
UAGUAUAAGGGCAUUACACAUGAGGAUCACCCAUGUACGUUAGAGGAUAUGCAUUACAGUCGAACGUAGAAGGUUAGAGAAGGG	168	157		
AUUUCAAUCUAUACUAUACAAACAACAUGAGGAUCACCCAUGUAGGAUAUCGUAUGUAUCAACUACGAGAAGGACAUAAUCUUA	13.7	13.4		
CCGGAGACGGGUAGCCUGACAUGAGGAUCACCCAUGUGAUCCAAGGAUAUGGAUCCUAAUUGGAUCCAGAAGGUGGUUGGCUAC			376	371
GCACCUUUAUUUGAACCGAUACGAACAUGAGGAUCACCCAUGUAGGAUAUGCUAAAAGUUGUGUUGCAGAAGGACAUUUAGUGC	9.36	8.98		
GGUCCACAUGAGGAUCACCCAUGUCAGGAUAUAUACGGCACAAUAAUAAGUGCCGCCCAUAGAAGGGACGCUGG	15.7	26.1		
CCGAAACCUCAGAAGGACCACAUGAGGAUCACCCAUGUCAAGCAAAACGGUAGGAUAUGAGGGAAAUGUCGAUAUACCCGACAG			7.9	4.72
AAAAAGCGAGGAUAUACAUGAGGAUCACCCAUGUAAAAAACAUGGGAUGAAACAUCAUGUAGAAGGCGCAAAAA	22.6	26		
CAAUUCUGAGGAUAUCGAUUUUUGUACAUGAGGAUCACCCAUGUCCUUUUUAUUUAAUCCCGAGAAGGCAGUGUAU	23.3	26.1		
